Hits are enriched below; roughly 2.6% of the tested compounds scored in any of these assays.
Ecoli rRNA inh: inhibits bacterial ribosomal RNA function over humanized ribosomes; GFP signal change (wild-type ribosome), % (no concentration beside the values); E. coli WT GFP vs humanized-ribosome RFP mutants, fluorescence, 24 h; hits give low values; DMSO median 0, no signal -100; AID 720706; actives 1.6% (n = 350,000);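 active means significant combined selectivity score with lowered wild-type GFP, culture density cut under 30%, mutant RFP and density less affected; inactive means any of these conditions unmet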
AF4-AF9 inh: blocks AF4 peptide binding to human AF9; AID 651704; AlphaScreen, biotin-AF4 peptide binding to FLAG-AF9; actives 0.47% (n = 350,000); inhibition, % at 10 µM; P42568;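 active means every replicate reaching a set inhibition limit, whatever the replicate mean, cut at about 25% in these data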;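 further: 0% = plate neutral control median and 100% = total signal loss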
INS-1E GSIS act: primary screen for activators of insulin secretion dependent on glucose, INS-1E cells, GLuc reporter luminescence; actives 0.61% (n = 370,000); activation, % at 16.6 µM; INS-1E GLuc reporter insulin secretion, 2-3 h;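 active means lowest replicate activation of at least 40%, so every replicate reaches that level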;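 further: 0% = median of neutral control wells and 100% = median of IBMX positive control wells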
E-selectin induc: induces E-selectin expression in human endothelial cells. activation, % at 7.58 µM. P16581. HUVEC E-selectin immunofluorescence imaging; normalized: neutral wells 0, TNF-alpha wells 100. actives 0.37% (n = 260,000);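 active means mean E-selectin-positive cell signal at least 10% of the positive control, reached in at least 60% of replicates, without over 20% cell loss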
Target sequence (P16581 whole entry, looked up): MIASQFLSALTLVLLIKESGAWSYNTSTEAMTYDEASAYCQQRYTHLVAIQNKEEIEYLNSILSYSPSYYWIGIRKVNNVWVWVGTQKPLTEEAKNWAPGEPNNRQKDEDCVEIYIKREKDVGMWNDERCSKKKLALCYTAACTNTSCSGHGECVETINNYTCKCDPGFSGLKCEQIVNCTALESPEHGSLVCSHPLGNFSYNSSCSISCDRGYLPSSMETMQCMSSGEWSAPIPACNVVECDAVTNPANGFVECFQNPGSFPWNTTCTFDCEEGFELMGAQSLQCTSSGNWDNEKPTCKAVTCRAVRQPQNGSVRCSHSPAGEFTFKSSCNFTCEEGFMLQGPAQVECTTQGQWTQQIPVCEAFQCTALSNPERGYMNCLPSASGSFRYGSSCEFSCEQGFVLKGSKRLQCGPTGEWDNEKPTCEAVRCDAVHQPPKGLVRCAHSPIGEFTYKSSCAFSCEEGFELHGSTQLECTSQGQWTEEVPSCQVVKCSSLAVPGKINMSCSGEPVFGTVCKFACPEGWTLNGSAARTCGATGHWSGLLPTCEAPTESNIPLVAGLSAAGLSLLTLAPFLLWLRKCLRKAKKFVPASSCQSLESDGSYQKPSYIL
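System: HUVEC / Compound: single concentration / Signal: immunofluorescence imaging / Read-out: percent E-selectin-positive cells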
RAD52 anneal inh: inhibitors of human RAD52 DNA annealing | P43351 | recombinant RAD52 DNA annealing, FRET fluorescence | inhibition, % at 18.7 µM | actives 0.46% (n = 360,000);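 active means every replicate showing at least 50% inhibition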
RAD54 inh: RAD54 (human) branch migration inhibition; RAD54 Holliday junction branch migration, FAM/BHQ fluorescence; actives 0.14% (n = 360,000); AID 602329; inhibition, % at 10.4 µM;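 active means mean normalized replicate activity at least 40 and at least half of replicates scoring 40 or more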;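 further: 0% = median of neutral control wells and 100% = median of positive control wells; inhibitors cause a drop in the FAM fluorescence signal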
Starred values were filed as active, the others as inactive; / = not tested or not shown; ! = repeats disagree.

SMILES	Ecoli rRNA inh	AF4-AF9 inh	INS-1E GSIS act	E-selectin induc	RAD52 anneal inh	RAD54 inh
O=C(CN1CCCCCC1)Nc1ccccc1Oc1ccccc1	-41.3*	-0.8	-19.4	7.5	-12.6	-8.3
COC(=O)C(NC(=O)c1ccccc1)(Nc1nc(C)cs1)C(F)(F)F (stereo unspecified)	-41.6*	4.2	3.6	/	-14.2	-0.1
CN(C)c1ccc(P(=O)(OCc2ccccc2)C(O)c2ccc(Cl)cc2)cc1 (stereo unspecified)	8.0	4.9	10.1	-0.2	-9.7	5.4
O=C(Cc1cccnc1)N1CC(=O)N2[C@H](C1)[C@H](c1ccc(C3=CCCCC3)cc1)[C@@H]2CO	0.7	16.3	-3.7	0.1	-2.6	/
Nc1ccc2c(c1)Cc1cc(N)c(Cl)cc1-2	-31.4*	19.1	/	1.6	-6.8	9.8
COc1cc(CNCCc2ccccc2)cc(Cl)c1OCc1ccccc1	-42.1	-1.0	122.2*	/	19.5	17.0
CCCCCCCCOC(=O)c1nc(Cl)c(Cl)c(N)c1Cl	-6.6	-2.1	60.2*	/	-9.6	-16.1
O=c1c2ccc(F)cc2sn1-c1ccccc1	-44.5	-14.3	127.6*	/	-7.2	-8.2
Cc1noc(C)c1S(=O)(=O)Nc1ccc2c(c1)CC(=O)N([C@H](C)CO)C[C@@H](C)[C@H](CN(C)Cc1ccncc1)O2	2.0	-3.6	2.2	/	-12.8	7.2
CN(C)CCCNC(=O)C[C@H]1CC[C@H]2[C@@H](COc3ccc(NC(=O)c4ccc5c(c4)OCO5)cc3C(=O)N2C)O1	4.9	3.7	3.6	-0.1	-0.6	/
COc1ccc(-c2ccc(SCC(=O)c3ccc(F)cc3)nn2)cc1OC	-20.6	3.9	25.5	-0.9	-30.8	-9.2
COc1cc(/C=N/NC(=S)NCc2ccccc2)ccc1OCC#N	/	/	116.9*	/	/	/
Cc1[nH]c2ccccc2c1/C=N/NC(=S)NC(C)C	-47.0*	13.4	-4.5	19.4	-171.5	/
CCCCn1c(NCc2ccc(N(C)C)cc2)nc2ccccc21	-11.7	28.9*	-33.8	0.0	-18.6	3.9
O=C(CC(=O)c1cc(Cl)ccc1O)c1ccccc1	-27.2*	-7.9	-6.7	/	-10.8	9.8
O=C(C1CCCC1)N1CC(=O)N2[C@@H](CO)[C@H](c3ccc(-c4cccnc4)cc3)[C@@H]2C1	2.0	-3.1	24.5	-0.6	-0.9	/
COc1ccc2c(c1)CCc1c(C(=O)N(C)c3ccccc3)noc1-2	-42.9*	-0.5	-26.9	-0.3	-24.1	5.6
COc1ccc(-c2nc3ccc(C)cn3c2CC2CCCCC2)cc1OC	-29.4*	8.9	6.0	0.4	-58.1	4.6
C[C@@H]1CCCCO[C@@H](CN(C)Cc2ccncc2)[C@H](C)CN([C@@H](C)CO)C(=O)c2cc(NC(=O)Nc3ccc(F)cc3)ccc2O1	-8.1	/	-12.4	-0.1	/	0.7
CCN1CCN(C(=O)C(C)Nc2ccc(OC)cc2OC)CC1 (stereo unspecified)	2.2	25.6*	-9.5	3.9	-41.1	11.8
COc1c(C=O)cc2c3c1CCCN3CCC2	-0.6	2.1	6.9	-0.1	2.1	-1.5
CCC(C)NC(=S)Nc1ccc2nc(N3CCN(CC)CC3)cc(C)c2c1 (stereo unspecified)	-1.3	10.7	-1.0	1.0	44.5	/
C=CCn1c(COc2cccc(C)c2)nnc1SCn1nnc2ccccc2c1=O	-42.6*	5.6	-24.8	/	-10.0	2.8
NC(=O)c1ccc(SCC(=O)OCC(=O)N2CCCCC2)c([N+](=O)[O-])c1	-5.5	1.8	1.3	/	5.1	/
O=c1c2cc(F)ccc2sn1-c1ccccc1Cl	-51.5	-10.7	201.6*	-0.1	0.4	-4.6
SMILES	Ecoli rRNA inh	AF4-AF9 inh	INS-1E GSIS act	E-selectin induc	RAD52 anneal inh	RAD54 inh
O=[N+]([O-])c1c(Nc2cccc(O)c2)cc(Cl)c2nonc12	-45.2*	4.6	97.3*	-0.3	2.2	16.2
Cc1nc2sc(C(c3ccco3)N3CCN(c4cccc(Cl)c4)CC3)c(O)n2n1 (stereo unspecified)	-38.9*	/	-26.5	/	-18.8	3.2
CN1C(=O)c2cc(NC(=O)c3ccc(F)cc3)ccc2OC[C@H]2O[C@@H](CC(=O)N3CCOCC3)CC[C@H]21	-0.5	-0.9	8.5	0.0	-5.5	-5.1
C[C@@H]1CN([C@@H](C)CO)C(=O)Cc2cc(NC(=O)Cn3cnnn3)ccc2O[C@H]1CN(C)Cc1ccc(Oc2ccccc2)cc1	-40.5	20.3	-0.3	282.9*	-11.1	-7.1
COc1cc(NC(=O)CN2C(=O)C(=O)N(CC(C)C)C2=O)cc(OC)c1	-2.0	-6.1	43.1*	0.2	-3.1	1.3
O=C(C[C@@H]1C[C@@H]2c3cc(NC(=O)CC4CC4)ccc3O[C@@H]2[C@@H](CO)O1)NCc1ccccn1	1.8	0.3	16.0	-0.5	-0.8	-11.6
Cc1ccc2sc(-c3ccc(NC(=O)c4cc(-n5cnnc5)ccc4Cl)cc3)nc2c1	/	/	119.2*	/	/	3.2
CC(C)C#Cc1ccc([C@@H]2[C@@H](CO)N3C(=O)CN(S(=O)(=O)c4ccccc4)C[C@@H]23)cc1	-0.9	0.9	-12.2	0.2	3.1	/
COc1ccc(-c2ccc(SCC(=O)c3cccs3)nn2)cc1OC	-33.7*	-1.5	42.9*	0.1	-34.7	/
O=C(N/N=C/c1ccccn1)c1cccc([N+](=O)[O-])c1	11.7	2.4	8.1	2.1	-18.7	/
COc1ccc(Cc2nnc(NC(=O)c3ccccc3[N+](=O)[O-])s2)cc1	-29.8*	-3.6	41.8	-0.1	-4.2	3.3
COc1ccc(CNC(=O)N(C)C[C@@H]2OCc3ccccc3-c3c(n(C)c4ccccc34)C(=O)N([C@H](C)CO)C[C@@H]2C)cc1	1.1	-6.0	12.4	-0.2	7.8	-10.5
O=C(O)c1c2c(nc3ccc(S(=O)(=O)N4CCC(C(=O)NC5CCCC5)CC4)cc13)CCCCC2	6.8	2.3	10.2	1.3	-3.4	-9.6
Cc1noc(C)c1NC(=O)N[C@H]1CC[C@H](CC(=O)Nc2ccccc2)O[C@@H]1CO	1.8	-1.7	24.1	0.1	-9.2	-0.7
COCC(=O)N1CCCCN2[C@H](CO)[C@H](c3ccc(-c4cccc(C)c4)cc3)[C@H]2C1	-2.7	/	5.8	0.0	/	-12.1
CCOC(=O)N1CCN(S(=O)(=O)c2ccc(C(=O)N(CCN(C)C)c3nc4c(C)cccc4s3)cc2)CC1	5.3	1.6	-12.4	0.0	-1.5	-6.5
CC(C)C(=O)Nc1ccc2c(c1)C(=O)N(C)[C@@H]1CC[C@@H](CC(=O)NCC3CC3)O[C@H]1CO2	3.8	-3.4	5.8	0.0	0.9	9.5
C=CCn1c(SCC(=O)Nc2nc3ccccc3s2)nc(O)c(CC)c1=O	-26.8*	0.4	/	32.9*	-12.7	-11.5
Cn1cnc(CCNC(=O)C[C@H]2CC[C@H]3[C@@H](COC[C@@H](O)CN3C(=O)C3CC3)O2)c1	-0.6	0.8	2.0	0.0	14.2	5.1

High-throughput results deposited in PubChem by Broad Institute.
